These results are taken from BindingDB's records for doi:10.1021/jm301002f (H. Lee Moffitt Cancer Center and Research Institute, 2012).

Residues, ends and D or L forms follow the SMILES beside them. *: point of attachment. Propyl(2R-PamO,3-PamO) = CCCCCCCCCCCCCCCC(=O)OC[C@H](C*)OC(=O)CCCCCCCCCCCCCCC; X1 = CC(=O)NCCCOCCOCCOCCCNC(=O)COCC(=O)*

Assay [1] addresses T1, Toll-like receptor 2 (Homo sapiens, UniProt O60603). Kind of assay: Agonist activity at human TLR2 expressed in HEK293 cells assessed as induction of NF-kappaB signaling after 24 hrs by luminescence based luciferase reporter gene assay. (In general: A reporter such as luciferase makes a cellular process visible.)
The target of assay [2] is T1, Toll-like receptor 2. The assay is described as follows: Displacement of Eu-DTPA from human TLR2 expressed in SU.86.86 cells after 1 hr.
In assay [3] the target is T1, Toll-like receptor 2. Kind of assay: Displacement of Eu-DTPA from human TLR2 expressed in HEK293 cells after 1 hr. The procedure, abridged: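 Live-cell europium TRF competition binding in HEK-293/hTLR2 (poly-D-lysine plates) or SU.86.86 cells grown 2 days to ~80% confluence. Unlabeled ligand 1 μM to 0.01 nM plus 90 nM Eu-DTPA-labeled tracer, 1 h at 37°C; three washes, enhancement solution 30 min at 37°C, read at 340 nm excitation/615 nm emission with time delay.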

T1 sequence (O60603 whole entry): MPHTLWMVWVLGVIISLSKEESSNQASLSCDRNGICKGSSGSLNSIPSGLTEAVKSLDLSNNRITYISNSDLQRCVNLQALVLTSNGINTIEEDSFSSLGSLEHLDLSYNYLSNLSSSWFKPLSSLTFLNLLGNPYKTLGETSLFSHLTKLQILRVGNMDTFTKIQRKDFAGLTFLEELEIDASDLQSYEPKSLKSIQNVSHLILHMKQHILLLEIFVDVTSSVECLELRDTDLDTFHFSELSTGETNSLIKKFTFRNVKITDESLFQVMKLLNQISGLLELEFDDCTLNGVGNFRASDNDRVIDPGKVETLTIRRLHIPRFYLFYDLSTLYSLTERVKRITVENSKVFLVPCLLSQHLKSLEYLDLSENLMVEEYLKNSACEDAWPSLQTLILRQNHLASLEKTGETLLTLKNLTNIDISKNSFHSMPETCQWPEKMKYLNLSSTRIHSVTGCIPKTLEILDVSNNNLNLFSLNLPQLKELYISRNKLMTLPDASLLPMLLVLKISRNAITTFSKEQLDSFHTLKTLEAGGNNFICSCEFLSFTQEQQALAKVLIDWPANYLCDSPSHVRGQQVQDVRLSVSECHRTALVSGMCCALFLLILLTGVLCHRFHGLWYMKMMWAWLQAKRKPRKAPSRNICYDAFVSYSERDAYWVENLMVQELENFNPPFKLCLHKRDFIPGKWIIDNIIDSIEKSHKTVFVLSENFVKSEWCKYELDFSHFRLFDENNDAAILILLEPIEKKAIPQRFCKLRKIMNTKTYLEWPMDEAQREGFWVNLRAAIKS

The term EC50 denotes the concentration giving half of the maximal effect. The Ki is the equilibrium dissociation constant of an inhibitor or competing ligand from its target. Lower therefore signals higher affinity. In the case of `CCCCCCCCCCCCCCCC(=O)OCC(CSCC(NC(=O)COCC(=O)NCCCOCCOCCOCCCNC(=O)CCSC1CC(=O)N(CCNC(=O)CCCCC[N+]2=C(/C=C/C=C/C=C3/Cc4cc(S(=O)(=O)O)ccc4N3CC)Cc3cc(S(=O)(=O)[O-])ccc32)C1=O)C(=O)NCC(=O)NC(CO)C(=O)NCCCOCCOCCOCCCNC(=O)COCC(N)=O)OC(=O)CCCCCCCCCCCCCCC` (centres undefined), the concentration giving a half-maximal response (EC50) in assay [1] stood at 34 nM. Further, the Ki amounted to 67 nM in assay [2] and 11 nM in assay [3].
`CCCCCCCCCCCCCCCC(=O)OC[C@H](CSC[C@H](NC(=O)COCC(=O)NCCCOCCOCCOCCCNC(C)=O)C(=O)N[C@@H](CO)C(=O)N[C@@H](CCCNC(=N)N)C(=O)N[C@@H](Cc1ccccc1)C(=O)N[C@@H](CC(=O)O)C(=O)N[C@@H](CCC(=O)O)C(=O)N[C@@H](CC(=O)O)C(=O)N[C@@H](CC(=O)O)C(=O)N[C@@H](CC(C)C)C(=O)N[C@@H](CCC(=O)O)C(N)=O)OC(=O)CCCCCCCCCCCCCCC` (X1-C(Propyl(2R-PamO,3-PamO))SRFDEDDLE-NH2): the EC50 in assay [1] is 25 nM.
